According to ChEMBL document CHEMBL2157989, “Synthesis and biological evaluation of antibody conjugates of phosphate prodrugs of cytotoxic DNA alkylators for the targeted treatment of cancer” (J Med Chem, 2012):
In brackets after ≈: the same amount, converted by molar mass.

Columns and labels:
[1] = Solubility of the compound in 100% buffer at pH 7 at 1.5 mg sonicated for 45 mins followed by centrifugation for 45 mins by UV/Vis spectroscopy; assay type: physicochemical
[2] = Solubility of the compound in 5% DMA and 95% buffer at pH 7 at 1.5 mg sonicated for 45 mins followed by centrifugation for 45 mins by UV/Vis spectroscopy; assay type: physicochemical
In short: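 For buffers with 5% or less DMA, a 50 mM stock of compound in DMA is diluted 20–100 times into pH 7.0 buffer. It is then sonicated for 45 min and centrifuged at 1400g for 45 min. Supernatant is quantified by UV/vis at 340 nm, with ε of 41500 (DC1–SR₂ compounds) or 34500 M⁻¹ cm⁻¹ (phosphate prodrugs).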

[3] = Solubility of the compound in 10% DMA and 90% buffer at pH 7 at 1.5 mg sonicated for 45 mins followed by centrifugation for 45 mins by UV/Vis spectroscopy; assay type: physicochemical
In short: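 About 1.5 mg of compound is sonicated for 45 min in pH 7.0 buffer containing 10% or 20% DMA, then centrifuged at 1400g for 45 min. Supernatant concentration is read by UV/vis at 340 nm. ε at pH 7.0 is 41500 M⁻¹ cm⁻¹ for DC1–SR₂ compounds and 34500 M⁻¹ cm⁻¹ for phosphate prodrugs.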

[4] = Cytotoxicity against human NAMALWA cells assessed as cell survival after 72 hrs by clonogenic assay; assay type: functional, cell-based; conditions: NAMALVA
In short: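 Cells were kept in RPMI 1640 with 10% heat-inactivated FBS at 37 °C and 6% CO₂. They were plated at 1000–5000 cells/well and exposed to 0–3 nM test agent for 72 h. Medium was then replaced and colonies grew for 7–10 days in total after plating. Colonies were fixed and stained with 0.2% crystal violet in 10% formalin/PBS, then counted. Surviving fraction = colonies in treated wells / colonies in control wells; IC₅₀ was taken from this.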

[5] = test system: Ramos; assay: Cytotoxicity against human Ramos cells assessed as cell survival after 72 hrs in presence of bovine alkaline phosphatase by clonogenic assay; assay type: functional, cell-based
In short: (§1)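 Clonogenic assay: cells in RPMI 1640 with 10% heat-inactivated FBS were plated at 1000–5000 cells/well. Test agent (0–3 nM) was combined with alkaline phosphatase from bovine liver, and cells were exposed for 72 h. Colonies then grew for 7–10 days after plating and were stained with 0.2% crystal violet in 10% formalin/PBS. Surviving fraction is relative to untreated control wells.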

[6] = Cytotoxicity against human NAMALWA cells assessed as cell survival after 72 hrs in presence of bovine alkaline phosphatase by clonogenic assay; assay type: functional, cell-based; conditions: NAMALVA; in short: as §1
[7] = Prodrug activation assessed as enzyme-mediated compound dephosphorylation in presence of bovine alkaline phosphatase P8361 at pH 7.4 by HPLC; conditions: cattle, isolated protein
[8] = Prodrug activation assessed as enzyme-mediated compound dephosphorylation in presence of bovine intestinal mucosa alkaline phosphatase P7640 at pH 7.4 by HPLC; conditions: cattle, isolated protein
[9] = Prodrug activation assessed as enzyme-mediated compound dephosphorylation in presence of bovine kidney alkaline phosphatase P4653 at pH 7.4 by HPLC; conditions: cattle, isolated protein
[10] = Prodrug activation assessed as enzyme-mediated compound dephosphorylation in presence of canine intestine alkaline phosphatase P8639 at pH 7.4 by HPLC; conditions: dog, isolated protein
[11] = Prodrug activation assessed as enzyme-mediated compound dephosphorylation in presence of porcine kidney alkaline phosphatase P4439 at pH 7.4 by HPLC; conditions: pig, isolated protein
[12] = Prodrug activation assessed as enzyme-mediated compound dephosphorylation in presence of rabbit intestine alkaline phosphatase P2256 at pH 7.4 by HPLC; conditions: isolated protein
[13] = Solubility in water at 1.5 mg sonicated for 45 mins followed by centrifugation for 45 mins by UV/Vis spectroscopy; assay type: physicochemical; conditions: 0.75 h
In short: (§2)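 Solid compound (~1.5 mg) in the stated solvent was sonicated 45 min, then centrifuged at 1400g for 45 min. The supernatant concentration was read by UV/vis at 340 nm, using ε = 41500 M⁻¹ cm⁻¹ for the free phenols and 34500 M⁻¹ cm⁻¹ for the phosphate prodrugs (pH 7.0 values).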

[14] = Solubility in toluene at 1.5 mg sonicated for 45 mins followed by centrifugation for 45 mins by UV/Vis spectroscopy; assay type: physicochemical; conditions: 0.75 h; in short: as §2
[15] = Solubility in ethyl acetate at 1.5 mg sonicated for 45 mins followed by centrifugation for 45 mins by UV/Vis spectroscopy; assay type: physicochemical; conditions: 0.75 h; in short: as §2
[16] = Solubility in chloroform at 1.5 mg sonicated for 45 mins followed by centrifugation for 45 mins by UV/Vis spectroscopy; assay type: physicochemical; conditions: 0.75 h; in short: as §2
[17] = Solubility in dichloromethane at 1.5 mg sonicated for 45 mins followed by centrifugation for 45 mins by UV/Vis spectroscopy; assay type: physicochemical; conditions: 0.75 h
[18] = Solubility in methanol at 1.5 mg sonicated for 45 mins followed by centrifugation for 45 mins by UV/Vis spectroscopy; assay type: physicochemical; conditions: 0.75 h; in short: as §2
[19] = Solubility in DMSO at 1.5 mg sonicated for 45 mins followed by centrifugation for 45 mins by UV/Vis spectroscopy; assay type: physicochemical; conditions: 0.75 h; in short: as §2
[20] = Solubility in DMA at 1.5 mg sonicated for 45 mins followed by centrifugation for 45 mins by UV/Vis spectroscopy; assay type: physicochemical; conditions: 0.75 h; in short: as §2
[21] = Solubility in DMF at 1.5 mg sonicated for 45 mins followed by centrifugation for 45 mins by UV/Vis spectroscopy; assay type: physicochemical; conditions: 0.75 h; in short: as §2
[22] = Solubility in water containing 5% THF at 1.5 mg sonicated for 45 mins followed by centrifugation for 45 mins by UV/Vis spectroscopy; assay type: physicochemical; conditions: 0.75 h
[23] = Solubility in water containing 5% DMSO at 1.5 mg sonicated for 45 mins followed by centrifugation for 45 mins by UV/Vis spectroscopy; assay type: physicochemical; conditions: 0.75 h
[24] = Solubility in water containing 5% DMA at 1.5 mg sonicated for 45 mins followed by centrifugation for 45 mins by UV/Vis spectroscopy; assay type: physicochemical; conditions: 0.75 h
[25] = Solubility in water containing 5% DMF at 1.5 mg sonicated for 45 mins followed by centrifugation for 45 mins by UV/Vis spectroscopy; assay type: physicochemical; conditions: 0.75 h
[26] = Stability of the compound in 5 % DMA assessed as cyclopropyl ring formation incubated for 1 yr at room temperature at pH 7 by HPLC analysis; assay type: physicochemical; conditions: buffer, pH 7, 8766 h
In short: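 Phosphate prodrug is stored for one year at room temperature in phosphate buffer containing 5% DMA at pH ~7. Conversion to the ring-closed cyclopropyl form is monitored by HPLC.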

[27] = Prodrug activation assessed as enzyme-mediated compound dephosphorylation in presence of wheat germ acid phosphatase Sigma P3627 at pH 7.4 by HPLC; conditions: isolated protein
[28] = Prodrug conversion assessed as 1 - [ S ] - ( Ch l o r ome t h y l ) - 5 - h y d r o x y - 3 - { { 5 - [ 5 - ( 3 -methyldithiopropionyl)indol-2-yl-carbonyl amino]indole-2-yl}- carbonyl}-1,2-dihydro-3H-benz[e]indole formation in presence of bovine liver alkaline phosphatase at pH 7.4; assay type: physicochemical; conditions: cattle, isolated protein
[29] = Prodrug conversion assessed as 1-[S]-(Chloromethyl)-5-hydroxy-3-{{5-[5-(3-methyldithiopropionyl)indol-2-yl-carbonyl amino]indole-2-yl}- carbonyl}-1,2-dihydro-3H-benz[e]indole formation in presence of bovine kidney alkaline phosphatase at pH 7.4; assay type: physicochemical; conditions: cattle, isolated protein

solubility at 0.75 h [1] [µM] | solubility at 0.75 h [2] [µM] | solubility at 0.75 h [3] [µM] | Drug metabolism [7] | Drug metabolism [8] | Drug metabolism [9] | Drug metabolism [10] | Drug metabolism [11] | Drug metabolism [12] | solubility [13] | solubility [14] | solubility [15] | solubility [16] | solubility [17] | solubility [18] | solubility [19] | solubility [20] | SMILES | IC50 [4] [pM] | IC50 [5] [pM] | IC50 [6] [pM] | further results
19 (≈ 15.3 µg/mL) | 2900 (≈ 2340 µg/mL) | 4600 (≈ 3710 µg/mL) | Active | Active | Active | Active | Active | Active | Insoluble | Insoluble | Insoluble | Insoluble | Insoluble | Insoluble | soluble | soluble | CSSC(C)(C)CCC(=O)Nc1ccc2[nH]c(C(=O)Nc3ccc4[nH]c(C(=O)N5C[C@@H](CCl)c6c5cc(OP(=O)(O)O)c5ccccc65)cc4c3)cc2c1 | 2800 | 90 | 25 | solubility [21]: soluble; solubility [22]: soluble; solubility [23]: soluble; solubility [24]: soluble; solubility [25]: soluble; Drug degradation [26]: 3%; Drug metabolism [27]: Active; Drug metabolism [28]: Active; Drug metabolism [29]: Active
19 (≈ 14.5 µg/mL) | 3000 (≈ 2290 µg/mL) | 4700 (≈ 3590 µg/mL) | Active | Active | Active | Active | Active | Active | Insoluble | Insoluble | Insoluble | Insoluble | Insoluble | Insoluble | soluble | soluble | CSSCCC(=O)Nc1ccc2[nH]c(C(=O)Nc3ccc4[nH]c(C(=O)N5C[C@@H](CCl)c6c5cc(OP(=O)(O)O)c5ccccc65)cc4c3)cc2c1 | 2900 | 80 | 30 | solubility [21]: soluble; solubility [22]: soluble; solubility [23]: soluble; solubility [24]: soluble; solubility [25]: soluble; Drug degradation [26]: 3%; Drug metabolism [27]: Active; Drug metabolism [28]: Active; Drug metabolism [29]: Active
